In PMC4316201 (Gastroenterology, 2014):

What was measured:
human beings [1] = settings: cited from earlier work
healthy men [2] = assay type: in vivo, human beings; settings: study B
Procedure, shortened: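 Six healthy men were studied in a randomized, single-blind crossover (visits 4 weeks apart). At 7 am they drank a liquid meal containing 120,000 IU retinyl palmitate, with no food thereafter. At 2 pm (T = 0, 7 h post-meal) they received s.c. GLP-2 1500 mcg or placebo, with blood sampled for 3 h. TRL TG, retinyl palmitate and apoB-48 were measured. Incremental AUC over 0–3 h used the T = 0 concentration as baseline.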

healthy men [3] = assay type: in vivo, human beings; settings: study A
Procedure, shortened: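 Six healthy normoglycemic, normolipidemic men took part in a randomized, single-blind crossover (visits 4 weeks apart). After an overnight fast, liquid mixed-macronutrient formula was infused nasoduodenally for 15 h from 4 AM. A pancreatic clamp (somatostatin, insulin, glucagon, growth hormone) started at 7 AM. At 9 AM came primed constant d3-leucine for 10 h plus s.c. GLP-2 1500 ug or placebo. AUC covered the first 3 h. Multicompartmental modelling gave FCR.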

human beings [4] = settings: intravenous infusion of native GLP-2, human beings; cited from earlier work
[5] = Plasma total GLP-2 concentration after subcutaneous GLP-2; assay type: in vivo, human beings; settings: 1500 μg of GLP-2 subcutaneously
Procedure, shortened: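 Plasma total GLP-2 was measured during the study A visits in healthy men (randomized, single-blind crossover, visits 4 weeks apart). After an overnight fast, subjects received nasoduodenal formula feeding under a pancreatic clamp, then a single subcutaneous GLP-2 dose (1500 ug) or placebo at 9 AM. Sampling continued over the kinetic study.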

[6] = GLP-2 1500 mcg s.c. 7 h after meal, N = 6, vs placebo P = .002
[7] = GLP-2 1500 μg s.c. single dose, n = 6, vs placebo P = .03
[8] = GLP-2 1500 μg s.c., n = 6, vs placebo P = .02

**Q.** Which “effect on chylomicron production in human beings” value (human beings [1]; acute) does the source give for N[C@@H](CC(=O)N1CCn2c(nnc2C(F)(F)F)C1)Cc1cc(F)c(F)cc1F [sitagliptin] here?
**A.** Its value is “acutely reduces chylomicron production”.

**Q.** For exenatide, which “effect on chylomicron secretion in human beings” value (human beings [1]) is on record?
**A.** The value was “reduces chylomicron secretion”.

**Q.** Which results are given for glucagon-like peptide-2 [GLP-2]?
**A.** plasma glucose concentration, GLP-2 vs placebo (healthy men [2]): no significant difference; TRL TG iAUC0-3 (healthy men [2]; [6]): 0.28 ± 0.16 mmol/L/h; TRL retinyl palmitate iAUC0-3 (healthy men [2]; [6]): 0.86 ± 0.21 µmol/L/h; chylomicron (Sf > 400) retinyl palmitate peak concentration at 60 minutes (healthy men [2]; GLP-2 1500 mcg s.c. 7 h after meal, n = 5, vs placebo P = .003): 0.38 ± 0.06 µmol/L; TRL apoB-48 iAUC0-3 (healthy men [2]; GLP-2 1500 mcg s.c. 7 h after meal, n = 6, vs placebo P = .04): 1.45 ± 1.72 mg/L/h; TRL TG peak increment (healthy men [2]; GLP-2 1500 mcg s.c. 7 h after meal, vs placebo P = .003): 0.42 ± 0.11; TRL apoB-48 peak increment (healthy men [2]; GLP-2 1500 mcg s.c. 7 h after meal, vs placebo P = .006): 2.1 ± 0.8; plasma TG area under the concentration curve in the first 3 hours (AUC0-3) (healthy men [3]; [7]): 3.1 ± 0.4 mmol/L/h; plasma TG peak concentration at 1 hour (healthy men [3]; [7]): 1.23 ± 0.20 mmol/L; TRL apoB-48 AUC0-3 (healthy men [3]; [8]): 19.3 ± 5.0 mg/L/h; TRL apoB-48 peak concentration 1 hour after administration (healthy men [3]; [8]): 9.5 ± 2.6 mg/L; TRL TG peak concentration at 1 hour (healthy men [3]; GLP-2 1500 μg s.c., n = 6, vs placebo P = .15): 0.79 ± 0.09 mmol/L; TRL TG AUC0-3 (healthy men [3]; GLP-2 1500 μg s.c., n = 6, vs placebo P = .24): 1.9 ± 0.2 mmol/L/h; TRL apoB-100 mean concentration for the 10-hour kinetics study (healthy men [3]; GLP-2 1500 μg s.c., n = 6, vs placebo P = .5): 74.8 ± 7.4 mg/L; TRL apoB-100 AUC0-3 (healthy men [3]; GLP-2 1500 μg s.c., n = 6, vs placebo P = .95): 216 ± 21.9 mg/L/h; mean plasma glucagon concentration (healthy men [3]; GLP-2 1500 μg s.c., pancreatic clamp, vs placebo P = .01): 143.3 ± 14.2 pg/mL; mean plasma glucose concentration (healthy men [3]; GLP-2 1500 μg s.c., pancreatic clamp, vs placebo P = .049): 8.7 ± 0.3 mmol/L; plasma FFA concentration, GLP-2 vs placebo (healthy men [3]; during kinetic study): no significant difference; plasma insulin concentration, GLP-2 vs placebo (healthy men [3]; during kinetic study): no significant difference; effect on postprandial plasma TG and free fatty acid (FFA) concentrations (human beings [4]): increase; GLP-2 concentration at 4 hours relative to the level at 2 hours [5]: approximately half; plasma total GLP-2 concentration compared with placebo ([5]; 2 and 4 hours after administration): significantly increased
